Reference: the RNAGym collection of RNA variant scans (doi:10.1126/science.aae0568)
Variants at the floor of the assay were thinned out.

B1: tRNA (parent)
chain: GUUCCGUUGGCGUAAUGGUAACGCGUCUCCCUCCUAAGGAGAAGACUGCGGGUUCGAGUCCCGUACGGAACG

Variants of: B1
Test: yeast fitness relative to wild type (ratio to wild type); higher = fitter; tRNA-Arg(CCU), competitive growth, 37 C, YPD
Procedure, shortened: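 For this measurement, the tRNA-Arg(CCU) gene was varied by chemical synthesis at a 3% per-site mutation rate across 69 sites, and each variant was placed at the native genomic locus in Saccharomyces cerevisiae. The pooled strains went through a 24-hour competition in YPD at 37°C in six parallel replicates, with amplicons from start and end populations read by 100-nucleotide paired-end sequencing. Darwinian fitness relative to wild type followed from the change in each genotype's frequency. Genotypes needed ≥ 100 starting reads, and estimates < 0.5 were set to 0.5.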

Row | Variant | yeast fitness
1 | G9C G10C A36U G44A C46G | 0.563
2 | G10C C31G | 0.631
3 | G10C G25C C55A | 0.545
4 | G10A A15C A70U | ≤ 0.5
5 | G10C U26A A70U | 0.622
6 | G10C U26C A45G A65C | 0.635
7 | G10A C34G A69U | ≤ 0.5
8 | G10C A36C U47A G48C U54G A65C | ≤ 0.5
9 | G10A A36G | 0.664
10 | G10A A36C | ≤ 0.5
11 | G9C G12C C33U U35A | ≤ 0.5
12 | C11A A15G C49U | 0.55
13 | G10A G17C C30G C33G C61A | 0.556
14 | G10U C31U | 0.78
15 | G9C G44C | 0.65
16 | G10C G12A U54A G68A | ≤ 0.5
17 | G9C G25C C66U A70C | 0.55
18 | G9C U54G | 0.605
19 | G10A C34U G39C | ≤ 0.5
20 | G10C A36U G41A C66U A70C | ≤ 0.5
21 | G10C C22A C24G C27U U53A | 0.543
22 | C11A A14U C27U | ≤ 0.5
23 | G10C A43C | 0.591
24 | G10C C55U | ≤ 0.5

Row | Variant | yeast fitness
25 | G9C G10C U47A G68C | ≤ 0.5
26 | G10C A45C C46A C66U | 0.643
27 | G10A G39A | 0.784
28 | G9U C22U | 0.715
29 | G10A A36U A37G | ≤ 0.5
30 | G10A A21U C33A G68C | 0.607
31 | G10C C33A | 0.506
32 | G10C C33G | 0.558
33 | G10A C11A C29A A69U | 0.538
34 | G10A C22A C46A | ≤ 0.5
35 | G10C U13A A14G A20G C22A C24G G52C | ≤ 0.5
36 | C11A A15G C22G C61U | ≤ 0.5
37 | G10C A14U G38C | 0.736
38 | G10C A43C C46G C55G A65U | 0.547
39 | G10C C22G C29A C46U A65C | 0.538
40 | G10A A42C A43C C66A | ≤ 0.5
41 | C11A A14G C24U G41C A42G C55G | ≤ 0.5
42 | G10U U13A | 0.675
43 | G10A C11G A20G C55G | ≤ 0.5
44 | G10C A20U A57U | ≤ 0.5
45 | G10A U13G C22G C46G | ≤ 0.5
46 | G10C A20G C24U G38C G56C C66U | ≤ 0.5
47 | G10C C27U C30U U53A A69C | ≤ 0.5
48 | G10C C22A C24G U53A G67A | ≤ 0.5

Row | Variant | yeast fitness
49 | G9C U47G C49A A69U | ≤ 0.5
50 | G10C U16C C22A C33A | ≤ 0.5
51 | G10A G38A A57G | ≤ 0.5
52 | G10A A45G C55A | ≤ 0.5
53 | G10A C27U C34G A37U G41C G48A | 0.573
54 | G10C C27G C30G G58A | 0.557
55 | G10A A15U G51A A65U | 0.603
56 | G10A U16C C29U | 0.599
57 | G10A U28A | 0.633
58 | G10C G25A | 0.691
59 | G10A U53A A65G | ≤ 0.5
60 | G10C A43U G63C C66A | ≤ 0.5
61 | G10C G12A A36G C46A U47A | ≤ 0.5
62 | C11A A15C C24A C27A G41C | 0.583
63 | G10A C24G C33G A45U G68C | ≤ 0.5
64 | G10A U32A G48A | ≤ 0.5
65 | G9C G50C U53G G67C | 0.68
66 | G10A A15C A37C C62A | 0.636
67 | G10C C29A C33A C62U | 0.6
68 | G10C U13A C31A | 0.594
69 | G10C C11G G50A A65C | ≤ 0.5
70 | G10C A14C C27A C29G A57C | ≤ 0.5
71 | G10C A40U A57C A65U | ≤ 0.5
72 | G9C G44A C60G | ≤ 0.5

Row | Variant | yeast fitness
73 | G10A G23C G52A | 0.565
74 | G10C G25C U26C | 0.526
75 | G10C C27U A40U A45U G48A | ≤ 0.5
76 | G10A U16A G39C | ≤ 0.5
77 | G10A G68C | 0.768
78 | G10A G18C C33G C66G | ≤ 0.5
79 | G10C U16G C31A U32G C66A | ≤ 0.5
80 | G10A A36C A70G | ≤ 0.5
81 | G10C C24U G68U | ≤ 0.5
82 | G10C A37C A43U | ≤ 0.5
83 | G10C C11A C34A G51A C61G A69U | ≤ 0.5
84 | G10C C55G A69C | ≤ 0.5
85 | G9C G10C C29G C46A C66U | ≤ 0.5
86 | G10A U16A A21C | 1
87 | G9C G56C | 0.514
88 | G9C U53C | 0.59
89 | G10C C22A C24G G50C A65C | ≤ 0.5
90 | G10A G18A A42C C61A | 0.858
91 | G10A U16A A65G | 0.542
92 | G10C C33G A36C C46A A65U | 0.53
93 | G10A C27U G67C | 0.627
94 | G10A C24G G56A | ≤ 0.5
95 | G10C G50A | 0.76
96 | G10A U19C G48A C49G A69U | 0.594

Row | Variant | yeast fitness
97 | G9C G23A | 0.544
98 | G10A C55U C61A | ≤ 0.5
99 | G10C C30U C66A | ≤ 0.5
100 | G10C A37C | 0.622
101 | G10C A37U | ≤ 0.5
102 | G10A A57G G68C | ≤ 0.5
103 | G9C G17C C27G U35A C49A A69U | 0.536
104 | G10C A42U C46G | ≤ 0.5
105 | G10A U13A C24A | 0.582
106 | G10A U16A C31A G51A | 0.584
107 | G10A C49A | 0.521
108 | G10A G23A | 0.534
109 | G10A G63C A65G | ≤ 0.5
110 | G9C U13C C27A U54A C60U | ≤ 0.5
111 | G10C A21C C29A C30G A40C | ≤ 0.5
112 | G10C C24A C61U | ≤ 0.5
113 | G10C C11U G67A | ≤ 0.5
114 | G10A G56A C60U | ≤ 0.5
115 | G10A U16A G23A C30G G51C | ≤ 0.5
116 | G10A U35C G56A | ≤ 0.5
117 | G10C C31G A70U | 0.569
118 | G10C G51C A65C C66U | ≤ 0.5
119 | G10A C66U | 0.635
120 | G9C U16C A69C | 0.562

Row | Variant | yeast fitness
121 | G10A C22G G25C | ≤ 0.5
122 | G10C C22A C24G G51C C62U | ≤ 0.5
123 | G10A G17A | 0.556
124 | G10A G17C | 0.549
125 | G10A C33U G44C A45G G58A | ≤ 0.5
126 | G10A C60G | 0.531
127 | G10A C60U | 0.544
128 | G10C C49G U53G | 0.551
129 | G9C G12C C31A A40U | ≤ 0.5
130 | G10C U19A C66U | ≤ 0.5
131 | G9C U59A | 0.737
132 | G10A C31U G38C G63A A65G G68C A69G | ≤ 0.5
133 | G10C G39A | 0.563
134 | G9C G63A | 0.72
135 | G10C A15G | 0.786
136 | G10A U19A G41C | ≤ 0.5
137 | G10C C22G C33A | 0.581
138 | G10A U16C | 0.777
139 | G10A U16A | 0.708
140 | G10A U19C G41C | 0.532
141 | G10A U28C C60G | ≤ 0.5
142 | G10A G18A C46A A65U | ≤ 0.5
143 | G10C C34A U53A U54G | ≤ 0.5
144 | G10A A43U C60U | ≤ 0.5

Row | Variant | yeast fitness
145 | G9C U16G C31A C60A | ≤ 0.5
146 | G10A C24A A43C C61U | ≤ 0.5
147 | G10A A21C C24A C66A | ≤ 0.5
148 | G9C U19C C31A | ≤ 0.5
149 | G10A G17C C31U C55U C60A | ≤ 0.5
150 | G10C A37C A42U | ≤ 0.5
151 | G10C A21C C27A C34A | ≤ 0.5
152 | G10A G18A | ≤ 0.5
153 | G10C G23C A65C | ≤ 0.5
154 | G9C U13A G25A A40C A57C G58A C61A G67A | ≤ 0.5
155 | G10C G58A C66G | ≤ 0.5
156 | G10A A14C G17A C22G C24G C30A | 0.775
157 | G10C A42G A57U | ≤ 0.5
158 | G10C C11U C24U C33G A36U | ≤ 0.5
159 | G10A A21C C34U | ≤ 0.5
160 | G10A U19A A42G | ≤ 0.5
161 | G10C U32C C33A | ≤ 0.5
162 | G10C C22A C60G C61U G63A | ≤ 0.5
163 | G10A C11U A20G A40G C55G | ≤ 0.5
164 | G9U C11G U32G G56A | ≤ 0.5
165 | G10A A15G C27U A42C G50C | ≤ 0.5
166 | G10C C11G G56C G68A | ≤ 0.5
167 | G9U G18A C46A C49G | 0.552
